The text below walks through data of ChEMBL document CHEMBL4513216, “Probing the Open Global Health Chemical Diversity Library for Multistage-Active Starting Points for Next-Generation Antimalarials” (ACS Infect Dis, 2020).

Molecules are shown by their SMILES.

The data set is described as follows: Toxicity liver stage against HepG2, at 10uM. The class given is cell-based. Details: test concentration 10 uM, cell line HepG2-A16-CD81EGFP. The following applies: human, HepG2-A16-CD81EGFP cells; read-out: INHIBITION
The essentials:
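Uninfected HepG2-A16-CD81EGFP cells, 3 × 10^3 per well, 1536-well, plated on prespotted compound at 10 μM final, parasite-free screening media added to match infected plates; puromycin 10 μM positive, DMSO 0.5% negative; run in parallel with 48 h PbLuc assay at 37 °C, 5% CO2; viability by CellTiter-Glo luminescence, normalized to controls.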
As to `Oc1ccccc1CN1C[C@H](O)C[C@H]1c1nc(Cc2ccccc2)no1`, the cytotoxicity at 10 µM is -4.82%.

Consider `CC(C)n1cnc2ccc(NC(=O)CCCn3cccn3)cc2c1=O`, for which the cytotoxicity at 10 µM was -10.6%.

As for `Cc1nnc(N2C[C@@H]3CCCO[C@@H]3[C@H](N(C)C)C2)s1`, the cytotoxicity at 10 µM was 17.5%.

Turning to `c1ccc(C[C@H]2[C@H](N3CCOCC3)CCN2Cc2cccnc2)cc1`, the cytotoxicity at 10 µM is -4.34%.

For the compound `CCOC(=O)CNC(=O)c1cc(-c2ccccc2)nc2ncnn12`, the cytotoxicity at 10 µM is -5.75%.

On to `CC(NCCCN1CCCC1=O)c1cc(Br)ccc1F` (configuration not stated), for which the cytotoxicity at 10 µM is 1.63%.

On to `CCN(CC1CCOC1)S(=O)(=O)Cc1cc(Cl)ccc1OC` (configuration not stated), for which the cytotoxicity at 10 µM came to 3.1%.

Turning to `CCC(C)NC(=O)c1sccc1-n1cnnn1` (configuration not stated), the cytotoxicity at 10 µM was 5.45%.

Consider `CC(C)Cc1nc(C[S+]([O-])CC(=O)NCc2ccccc2)no1` (configuration not stated), for which the cytotoxicity at 10 µM was -6.45%.

Turning to `CCC(=O)NCC(=O)NC(C)c1ccc(OCCC(C)C)cc1` (configuration not stated), the cytotoxicity at 10 µM amounted to 7.89%.

In the case of `CC(C)Nc1ncccc1C(=O)NC1CC(=O)N(CC(F)(F)F)C1` (configuration not stated), the cytotoxicity at 10 µM is -1.54%.

For the compound `N#Cc1ccc(CN2CCN(c3cncc(Cl)n3)CC2=O)cc1`, the cytotoxicity at 10 µM worked out at 7.55%.

For the compound `CC(NC(=O)N1CCCN(C)CC1)c1ccc(S(N)(=O)=O)cc1` (configuration not stated), the cytotoxicity at 10 µM was -11.7%.

Consider `COC(=O)c1oc(CNC(C)(C)c2ccc3c(c2)OCCO3)cc1C`, for which the cytotoxicity at 10 µM turned out to be 5.36%.

Take `CN1CCC(C(=O)N2CCN(Cc3cccc(Cl)c3)CC2)CC1=O` (configuration not stated): the cytotoxicity at 10 µM is 5.44%.

On to `CN(C)CCOc1ccc(CNC(=O)c2cccc(Cl)c2Cl)cc1`, for which the cytotoxicity at 10 µM is 15.5%.

Consider `CC(c1ccc(Cl)cc1)N1CCN(CCCS(C)(=O)=O)CC1` (configuration not stated), for which the cytotoxicity at 10 µM is -8.73%.

On to `N#Cc1cc(NC(=O)c2ccccn2)ccc1N1CCC(O)CC1`, for which the cytotoxicity at 10 µM was 0.73%.

For `Cc1nc(CN2CCC(CNC(=O)C3CCOC3)CC2)oc1C` (configuration not stated), the cytotoxicity at 10 µM was 0.0966%.

With `O=C(C(CNCc1ccccn1)c1ccccc1)N1CCOCC1` (configuration not stated), the cytotoxicity at 10 µM is 0.983%.

As to `NC(=O)NC(=O)CCN1CCCC1c1nc(C2CCCCC2)co1` (configuration not stated), the cytotoxicity at 10 µM is 5.33%.

With `Cc1nc2n(n1)CC(Nc1ccnc(-c3ccccc3)n1)CC2` (configuration not stated), the cytotoxicity at 10 µM was 3.43%.

Turning to `O=C(Nc1cccc(CN2CCC(CO)CC2)c1)c1cc(Cl)c[nH]1`, the cytotoxicity at 10 µM was -150%.

Turning to `COCCn1ccc(NC(=O)Nc2ccncc2)n1`, the cytotoxicity at 10 µM is 4.49%.

Turning to `Cc1nc(C)n(CC2CCCCN2CC(=O)NCc2ccccn2)n1` (configuration not stated), the cytotoxicity at 10 µM was found to be 2.07%.

As to `O=C(CCc1ccsc1)N1CCCC(N2CCNC2=O)C1` (configuration not stated), the cytotoxicity at 10 µM was -5.7%.

On to `c1ccc(-c2cnc(CN(Cc3cccnc3)CC3CCCO3)o2)cc1` (configuration not stated), for which the cytotoxicity at 10 µM is 17.5%.

With `Cc1n[nH]c(C2CN(C(=O)c3ccc(=O)n(C)c3)CCO2)n1` (configuration not stated), the cytotoxicity at 10 µM worked out at 3.75%.

Turning to `CCC(=O)N1CCN(C(=O)Nc2ccccc2-c2cccs2)CC1`, the cytotoxicity at 10 µM was -3.21%.

In the case of `CCOc1ncccc1C(=O)Nc1c(C)cnn1CC1CC1`, the cytotoxicity at 10 µM is 1.62%.

`Cc1oc(-c2ccccc2)nc1CC(=O)NC1=NCCS1`: the cytotoxicity at 10 µM was found to be 0.898%.

In the case of `Cc1cc(C)cc(OCC(=O)N2CCC2)c1`, the cytotoxicity at 10 µM was determined as 2.01%.

For the compound `CN(C)CC(=O)N1CCN(c2cc(N3CCCC3CO)ncn2)CC1` (configuration not stated), the cytotoxicity at 10 µM was -4.19%.

As for `O=C(COc1ccccc1NCc1ccoc1)N1CCOCC1`, the cytotoxicity at 10 µM was found to be 3.61%.

Turning to `CC(NC(=O)NCc1ccccn1)c1cccs1` (configuration not stated), the cytotoxicity at 10 µM is -14.4%.

Consider `COc1ccc(CC(=O)N2CCCN(c3ccc(C#N)cc3)CC2)cc1`, for which the cytotoxicity at 10 µM was -1.95%.

In the case of `COCC1CN(Cc2ccncc2)Cc2nn(C)cc21` (configuration not stated), the cytotoxicity at 10 µM was -74.1%.

Turning to `COCCN(C)C(C(=O)O)c1ccc(Cl)c(F)c1` (configuration not stated), the cytotoxicity at 10 µM was -2.46%.

In the case of `Cc1nccc(N[C@H]2CN(C(=O)C3(C#N)CCOCC3)C[C@@H]2C(C)C)n1`, the cytotoxicity at 10 µM is 9.81%.

As for `CC(C)(CN1CCC2(CCOCC2)CC1)N1CCOCC1`, the cytotoxicity at 10 µM is -148%.

Regarding `CCSc1ccc(C(=O)N2CC[C@](C)(O)[C@H](C)C2)s1`, the cytotoxicity at 10 µM is -12.2%.

With `Cc1cncc(C(=O)N2CCN(c3cnn(C)c(=O)c3)CC2)c1`, the cytotoxicity at 10 µM was -20.4%.

`NC(=O)NCCC(=O)N1CCC(c2cc(Cc3ccccc3)n[nH]2)CC1`: the cytotoxicity at 10 µM is 1.5%.

On to `O=S1(=O)C[C@@H]2[C@H](C1)N(Cc1ncc[nH]1)CCN2Cc1cccnc1`, for which the cytotoxicity at 10 µM was 0.875%.

On to `COc1ccc(CCN2CC(NCc3ncc[nH]3)CC2=O)cc1` (configuration not stated), for which the cytotoxicity at 10 µM is 0.749%.

For the compound `CCC(=O)Nc1cccc(OCC(=O)N(C)CCCC2CCCO2)c1` (configuration not stated), the cytotoxicity at 10 µM is -4.63%.

Take `CN1CC2(CCC1=O)CCN(CC[C@@H](O)c1ccccc1)CC2`: the cytotoxicity at 10 µM is -0.355%.

As for `CN(C)CCn1ccnc1C1CCN(C(=O)CCc2ccncc2)CC1`, the cytotoxicity at 10 µM is -9.67%.

Regarding `CCc1cnc(NCC(C)Oc2cccnc2)nc1` (configuration not stated), the cytotoxicity at 10 µM stood at 0.977%.

As to `Cc1nccn1CCC1CCCCN1C(=O)c1ccc2[nH]nnc2c1` (configuration not stated), the cytotoxicity at 10 µM worked out at 19.9%.

Consider `CCn1cnnc1CNC(=O)N1CCN(c2cccc(C)c2)CC1`, for which the cytotoxicity at 10 µM was -3.42%.

With `O=C(c1cc2c(s1)CCOC2)N1CCCCC1Cn1cccn1` (configuration not stated), the cytotoxicity at 10 µM was -6.52%.

Turning to `O=C(Cc1ccc2c(c1)OCCO2)N1CCN(c2cnccn2)CC1`, the cytotoxicity at 10 µM is -11.8%.

Consider `COc1ccc(C2CCCN2Cc2nc3c(cnn3C)c(=O)[nH]2)cc1` (configuration not stated), for which the cytotoxicity at 10 µM is -9.77%.

For the compound `CS(=O)(=O)NCCCN1CCCC1c1ccsc1` (configuration not stated), the cytotoxicity at 10 µM was found to be 2.85%.

Take `CCc1nnc(CN2CCOC(Cn3cccn3)C2)o1` (configuration not stated): the cytotoxicity at 10 µM was -8.15%.

As for `O=C1C(NS(=O)(=O)c2cccc(F)c2)CCN1Cc1ccccc1` (configuration not stated), the cytotoxicity at 10 µM was -1.67%.

With `CCc1noc(C(C)N2CCN(C)CC2)n1` (configuration not stated), the cytotoxicity at 10 µM was -3.21%.

Regarding `Cc1cnn(C2CCCN(C(=O)Cc3ccc(C#N)cc3)C2)c1` (configuration not stated), the cytotoxicity at 10 µM was -8.45%.

With `Cn1ncc(NCc2cccc(F)c2)c(Cl)c1=O`, the cytotoxicity at 10 µM was -7.72%.

Regarding `Cc1cc(C)n(CC2CCCN2C(=O)c2ccc(NC3CC3)nc2)n1` (configuration not stated), the cytotoxicity at 10 µM was determined as 6.53%.

With `CN1CC(=O)N(c2ccsc2)CC12CCN(C(=O)N1CCCC1)C2` (configuration not stated), the cytotoxicity at 10 µM is -72.6%.

For `CN(C)C(=O)N1CCOCC2(CCN(c3ncccn3)C2)C1` (configuration not stated), the cytotoxicity at 10 µM is -9.17%.

On to `Cc1nc(CN2CCC3(CCCN(Cc4ccoc4)C3)C2=O)cs1` (configuration not stated), for which the cytotoxicity at 10 µM was -0.142%.

Turning to `COc1cc(CNC(C)Cn2cccn2)cc2c1OCCO2` (configuration not stated), the cytotoxicity at 10 µM was found to be 1.67%.

Regarding `CCN1CCN(C)C(=O)C12CCN(C(=O)Cc1ccccn1)CC2`, the cytotoxicity at 10 µM stood at 0.597%.

Take `CC(C)N1CCO[C@H]2CN(C(=O)c3ccsc3)C[C@H]21`: the cytotoxicity at 10 µM was -72%.

On to `CC[C@@H]1N(Cc2ccc(OC)cc2)CCC[C@]12CCC(=O)N2CCOC`, for which the cytotoxicity at 10 µM was 14%.

Take `CO[C@H]1CCN(S(=O)(=O)c2cccs2)[C@H]1Cc1cccnc1`: the cytotoxicity at 10 µM was -75.5%.

As to `CN1CC(=O)N(c2cccc(F)c2)CC12CCN(S(C)(=O)=O)C2` (configuration not stated), the cytotoxicity at 10 µM was determined as 1.52%.

As for `CC1N(c2cnn(C)c2)C(=O)COC12CCN(CC1CC1)CC2` (configuration not stated), the cytotoxicity at 10 µM amounted to 3.68%.

Regarding `Cc1noc(C)c1CN1C(=O)[C@@H]2CC[C@H]1CN(Cc1cccnc1N)C2`, the cytotoxicity at 10 µM turned out to be 19.7%.
